Drawing on ChEMBL document CHEMBL1123413, “Synthesis and biological evaluation of 1-(1,2-benzisothiazol-3-yl)- and (1,2-benzisoxazol-3-yl)piperazine derivatives as potential antipsychotic agents” (J Med Chem, 1986), this text covers IC50 and ED50 for 13 compounds.

The target in one test is D(2) dopamine receptor (Rattus norvegicus, UniProt P61169). Put plainly: In vitro affinity for rat striatal Dopamine receptor D2 labeled with [3H]spiperone.
Test [1] has as its target T1, Adrenergic receptor alpha-1 (Rattus norvegicus, UniProt P15823+P23944+P43140).
T1 sequence (P15823 whole entry): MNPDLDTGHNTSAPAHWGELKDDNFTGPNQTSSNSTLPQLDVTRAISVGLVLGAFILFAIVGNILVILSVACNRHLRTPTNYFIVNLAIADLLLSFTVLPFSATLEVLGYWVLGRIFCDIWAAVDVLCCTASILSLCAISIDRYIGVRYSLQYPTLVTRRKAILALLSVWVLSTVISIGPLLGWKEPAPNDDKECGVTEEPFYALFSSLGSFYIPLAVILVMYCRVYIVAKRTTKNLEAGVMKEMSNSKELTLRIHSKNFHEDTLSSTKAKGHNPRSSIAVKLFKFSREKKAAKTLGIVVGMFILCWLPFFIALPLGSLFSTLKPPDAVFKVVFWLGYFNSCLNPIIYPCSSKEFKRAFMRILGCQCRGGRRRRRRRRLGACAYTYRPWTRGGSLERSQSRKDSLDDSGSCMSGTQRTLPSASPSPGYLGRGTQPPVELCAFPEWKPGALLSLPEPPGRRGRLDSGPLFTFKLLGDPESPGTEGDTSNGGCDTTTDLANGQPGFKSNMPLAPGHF
T1 sequence (P23944 whole entry): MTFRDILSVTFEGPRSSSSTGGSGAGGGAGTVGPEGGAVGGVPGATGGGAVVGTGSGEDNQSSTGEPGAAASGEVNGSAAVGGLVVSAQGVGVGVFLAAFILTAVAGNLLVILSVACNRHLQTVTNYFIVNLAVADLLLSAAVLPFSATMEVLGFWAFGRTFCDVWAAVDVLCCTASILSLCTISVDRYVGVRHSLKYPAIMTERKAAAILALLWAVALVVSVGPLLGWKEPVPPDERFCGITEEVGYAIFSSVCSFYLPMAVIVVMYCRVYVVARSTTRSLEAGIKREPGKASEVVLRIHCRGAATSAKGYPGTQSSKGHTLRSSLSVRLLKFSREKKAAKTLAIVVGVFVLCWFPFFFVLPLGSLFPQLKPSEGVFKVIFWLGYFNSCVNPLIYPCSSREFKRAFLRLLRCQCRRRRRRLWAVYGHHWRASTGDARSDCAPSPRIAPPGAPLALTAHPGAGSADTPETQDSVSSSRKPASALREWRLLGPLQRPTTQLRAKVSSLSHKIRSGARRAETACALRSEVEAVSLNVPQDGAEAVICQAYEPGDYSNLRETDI
T1 sequence (P43140 whole entry): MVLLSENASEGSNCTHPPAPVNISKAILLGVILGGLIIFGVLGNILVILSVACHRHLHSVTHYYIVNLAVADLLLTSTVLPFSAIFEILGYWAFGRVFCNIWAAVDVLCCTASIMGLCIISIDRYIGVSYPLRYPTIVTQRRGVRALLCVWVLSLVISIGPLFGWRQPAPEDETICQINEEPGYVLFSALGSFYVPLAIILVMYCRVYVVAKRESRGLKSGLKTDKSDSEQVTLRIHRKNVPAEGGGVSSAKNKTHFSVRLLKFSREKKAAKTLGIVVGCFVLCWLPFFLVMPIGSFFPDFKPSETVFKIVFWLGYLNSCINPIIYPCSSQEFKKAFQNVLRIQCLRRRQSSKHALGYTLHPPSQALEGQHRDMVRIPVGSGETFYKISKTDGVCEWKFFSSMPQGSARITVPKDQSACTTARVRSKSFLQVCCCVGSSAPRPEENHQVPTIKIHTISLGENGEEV

Test [2] is filed under the species Rattus norvegicus. Put plainly: Compound was tested for inhibition of conditioned avoidance response (CAR ). It counts as functional. Summed up: (§1)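 Rats trained to avoid an electric shock, test compound given orally, and block of the conditioned avoidance response scored. ED50 (mg/kg, po) with fiducial limits by the method of Berkson.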
The species named for test [3] is Rattus norvegicus. In words: Inhibition of conditioned avoidance response (CAR). It counts as functional. The procedure, abridged: as §1
The species named for test [4] is Rattus norvegicus. In words: Compound was tested for its ability to induce catalepsy in rats. Type of test: functional. Summed up:
(§2)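 Catalepsy was induced in rats with orally dosed compound as a predictor of extrapyramidal liability. ED50 (mg/kg, po) with fiducial limits by Berkson's method.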

The species entered for test [5] is Rattus norvegicus. In words: Compound was tested for its ability to induce catalepsy in rats. It counts as functional. The procedure, abridged:
as §2

Chain of D(2) dopamine receptor (P61169 whole entry): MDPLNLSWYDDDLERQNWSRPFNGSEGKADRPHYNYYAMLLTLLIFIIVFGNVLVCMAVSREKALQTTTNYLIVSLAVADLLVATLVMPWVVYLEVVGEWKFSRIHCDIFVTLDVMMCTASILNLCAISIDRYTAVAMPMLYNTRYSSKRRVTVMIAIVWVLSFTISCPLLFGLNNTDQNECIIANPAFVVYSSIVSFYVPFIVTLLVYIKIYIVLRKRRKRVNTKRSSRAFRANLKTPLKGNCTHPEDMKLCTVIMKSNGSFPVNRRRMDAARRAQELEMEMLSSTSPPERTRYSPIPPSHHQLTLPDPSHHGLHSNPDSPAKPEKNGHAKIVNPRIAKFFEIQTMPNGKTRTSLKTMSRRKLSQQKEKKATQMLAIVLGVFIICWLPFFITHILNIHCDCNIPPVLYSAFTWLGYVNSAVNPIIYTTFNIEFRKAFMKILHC

As a reminder, the IC50 is the midpoint of a concentration-inhibition curve. Read a low IC50 as greater potency. One may read the ED50 as the dose at which the effect has come halfway, by size or by number of responders. A low value points to greater potency. For `Cl.O=C1CSC(=O)N1CCCCN1CCN(c2nsc3ccccc23)CC1`, the figures for the IC50 (at D(2) dopamine receptor; in test [1]) were 53 nM and 0.9 nM, respectively. In the test listed under Rattus norvegicus [2], the ED50 turned out to be 27.8 mg/kg.

Turning to `Cl.c1ccc2c(N3CCNCC3)noc2c1`, the IC50 against D(2) dopamine receptor was greater than 1000 nM; in test [1], 165 nM. The compound also had an ED50 in the test filed under Rattus norvegicus [3] greater than 100 mg/kg.

As for `CCCC1(C)CC(=O)N(CCCCN2CCN(c3nsc4ccccc34)CC2)C(=O)C1.Cl`, the IC50 was 55 nM against D(2) dopamine receptor and 9 nM in test [1]. Moreover, the ED50 in the test listed under Rattus norvegicus [2] worked out at 24.3 mg/kg.

As to `CCC1(CC)CC(=O)N(CCCCN2CCN(c3nsc4ccccc34)CC2)C(=O)C1.Cl`, on D(2) dopamine receptor, the half-inhibitory concentration (IC50) came to 49 nM. In the test listed under Rattus norvegicus [2], the 50% effective dose (ED50) stood at 35.2 mg/kg.

With `Cl.O=C1SC2(CCCC2)C(=O)N1CCCCN1CCN(c2nsc3ccccc23)CC1`, the IC50 against D(2) dopamine receptor was determined as 42 nM; in test [1], 9 nM. Besides, the results for the 50% effective dose (ED50) in the test listed under Rattus norvegicus [2] and in the test filed under Rattus norvegicus [4] were 11.6 mg/kg and 45 mg/kg, respectively.

With `Cl.c1ccc2c(N3CCNCC3)nsc2c1`, the IC50 against D(2) dopamine receptor was greater than 1000 nM; in test [1], 510 nM. Besides, the median effective dose (ED50) in the test filed under Rattus norvegicus [3] was greater than 100 mg/kg.

`O=C1SC2(CCCC2)C(=O)N1CCCCN1CCN(c2noc3ccccc23)CC1` displayed an IC50 at D(2) dopamine receptor of 78 nM. Moreover, the ED50 in the test listed under Rattus norvegicus [3] was 8.1 mg/kg; in the test filed under Rattus norvegicus [4], 21.5 mg/kg.

In the case of `O=C1CC2(CCCC2)CC(=O)N1CCCCN1CCN(c2noc3cc(Cl)ccc23)CC1`, the IC50 at D(2) dopamine receptor was found to be 59 nM; in test [1], 5 nM. In the test listed under Rattus norvegicus [3], this compound gave an ED50 of 26 mg/kg.

`O=C1CC2(CCCC2)CC(=O)N1CCCCN1CCN(c2nc3ccccc3s2)CC1`: the half-inhibitory concentration (IC50) on D(2) dopamine receptor came out at 145 nM; in test [1], 454 nM. The compound also yielded an ED50 in the test listed under Rattus norvegicus [3] greater than 100 mg/kg.

The compound `O=C1CC2(CCCC2)CC(=O)N1CCCCN1CCCN(c2nsc3ccccc23)CC1` returned an IC50 against D(2) dopamine receptor of 235 nM. The median effective dose (ED50) in the test listed under Rattus norvegicus [3] was greater than 100 mg/kg.

For `CC1CN(c2nsc3ccccc23)CCN1CCCCN1C(=O)CC2(CCCC2)CC1=O` (stereo not drawn), half-maximal inhibition on D(2) dopamine receptor (IC50) was put at 203 nM. The ED50 in the test listed under Rattus norvegicus [3] was greater than 100 mg/kg.

Regarding `O=C1CC2(CCCC2)CC(=O)N1CCCN1CCN(c2nsc3ccccc23)CC1`, the values for the half-maximal inhibitory concentration (IC50) (against D(2) dopamine receptor; in test [1]) were 145 nM and 3 nM, respectively. In the test listed under Rattus norvegicus [3], this compound returned an ED50 greater than 100 mg/kg.

Take `OC(CCCN1CCN(c2nsc3ccccc23)CC1)c1ccc(F)cc1` (stereo not drawn): the ED50 was determined as 5 mg/kg in the test filed under Rattus norvegicus [5] and 2.4 mg/kg in the test listed under Rattus norvegicus [3]. In addition, the IC50 (against D(2) dopamine receptor; in test [1]) was 2 nM throughout.
